From ChEMBL document CHEMBL3763157, “Synthesis and biological evaluation of novel orally available 1-phenyl-6-aminouracils containing dimethyldihydrobenzofuranol structure for the treatment of allergic skin diseases” (Bioorg Med Chem Lett, 2016) come the findings set out here.

Data set [1] has as its system Mus musculus. As to the kind of experiment: Antiinflammatory activity in ICR mouse assessed as inhibition of picryl chloride-induced contact hypersensitivity reaction administered topically on left ear after 24 hrs. It is filed as functional. A digest of the protocol:
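Mice sensitized with picryl chloride; test agent applied topically at 0.1 mg/ear in acetone. Percent inhibition is the drug-treated group's percent response relative to the control group, n = 5, reported as the mean of 5 animals.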

A short description of data set [2]: Solubility of the compound in phosphate buffer solution at pH 7.4. It is filed as physicochemical. A digest of the protocol:
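Solubility taken as the amount dissolved in phosphate buffer solution at pH 7.4, in […].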

Data set [3] relates to Liver microsome. Kind of data set: Metabolic stability in human liver microsomal fraction assessed per mg of protein. It is filed as ADME. As to conditions: microsomes. A digest of the protocol:
(§1)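 Metabolic stability measured in human or rat liver microsomal fraction. Reported as mL/min/mg protein.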

Data set [4] deals with Liver microsome. Kind of data set: Metabolic stability in rat liver microsomal fraction assessed per mg of protein. It is filed as ADME. To be noted: microsomes. A digest of the protocol:
as §1

The nature of data set [5]: Apparent permeability in human Caco2 cells. As to conditions: Caco-2. It is filed as ADME, cell-based. A digest of the protocol:
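Caco-2 monolayer permeability reported as apparent permeability (Papp), in units of 10^-6 cm/s.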
In general terms: Passage across Caco-2 layers is used to estimate intestinal permeability.

The nature of data set [6]: Clearance in mouse at 1 mg/kg, iv. It is filed as ADME, organism-based. To be noted: in vivo. A digest of the protocol: (§2)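 Mouse plasma PK after a single 1 mg/kg iv injection. Clearance (mL/min/kg) and steady-state volume of distribution (L/kg) derived from the plasma concentration profile.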
The nature of data set [7]: Volume of distribution at steady state in mouse at 1 mg/kg, iv. It is filed as ADME, organism-based. As to conditions: in vivo, read-out: Vdss. A digest of the protocol: as §2
Data set [8] can be described thus: AUC in mouse at 1 mg/kg, iv. It is filed as ADME, organism-based. To be noted: in vivo. A digest of the protocol:
(§3)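 Mouse pharmacokinetic study with single dosing, intravenous at 1 mg/kg or oral at 10 mg/kg. Plasma drug concentrations were measured, and AUC was taken from the plasma concentration curve. The same study also gave CL and Vdss (iv), Cmax (po) and oral bioavailability.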

Data set [9] is described as follows: AUC in mouse at 10 mg/kg, po. It is filed as ADME, organism-based. To be noted: in vivo. A digest of the protocol: as §3
The nature of data set [10]: Cmax in mouse at 10 mg/kg, po. It is filed as ADME, organism-based. On the set-up: dose 10 mg/kg, route oral. To be noted: in vivo. A digest of the protocol:
(§4)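 Mouse plasma PK after 10 mg/kg oral dosing. Cmax in ng/mL. Bioavailability derived from oral AUC compared with AUC after a 1 mg/kg iv dose.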

Data set [11] in a line: Oral bioavailability in mouse at 10 mg/kg. It is filed as ADME, organism-based. To be noted: in vivo. A digest of the protocol:
as §4

Data set [12] relates to Mus musculus. Kind of data set: Antiinflammatory activity in po dosed mouse assessed as inhibition of picryl chloride-induced contact hypersensitivity reaction administered 30 mins prior to picryl chloride challenge. It is filed as functional, organism-based. A digest of the protocol:
(§5)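 Mice sensitized with picryl chloride one week before the study. Oral dose given 30 min before picryl chloride challenge. Data are mean ± SEM, n = 5/group, analysed by Dunnett's test.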

Data set [13] concerns Mus musculus. Kind of data set: Antipruritic activity in mouse assessed as inhibition of substance P-induced pruritus at 10 mg/kg administered 30 mins prior to substance P challenge measured over 60 mins. It is filed as functional, organism-based. A digest of the protocol:
(§6)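 Oral dose given 30 min before substance P challenge. Scratches counted over 60 min. Data are mean ± SEM, n = 7–8/group, analysed by Dunnett's test.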

Data set [14] can be described thus: Antioxidant activity assessed as suppression of H2O2/cobalt2+-mediated hydroxyl radical formation by luminol-based […] assay. It is filed as physicochemical.
Data set [15] has as its target Dual specificity mitogen-activated protein kinase kinase; MEK1/2 (Homo sapiens) (UniProt P36507+Q02750). Kind of data set: Inhibition of MEK1/2 (unknown origin). It is filed as protein assay.
Data set [16] relates to Mus musculus. Kind of data set: Antiinflammatory activity in mouse assessed as inhibition of picryl chloride-induced contact hypersensitivity reaction at 10 mg/kg, po administered 30 mins prior to picryl chloride challenge. It is filed as functional, organism-based. A digest of the protocol: as §5
Data set [17] is described as follows: Antioxidant activity assessed as suppression of H2O2/DETAPAC-Fe2+-mediated hydroxyl radical formation by measuring oxidation of dihydrorhodamine after 5 mins by fluorescence assay. It is filed as physicochemical.
The test system of data set [18] is Mus musculus. As to the kind of experiment: Antipruritic activity in mouse assessed as inhibition of substance P-induced pruritus at 30 mg/kg administered 30 mins prior to substance P challenge measured over 60 mins. It is filed as functional, organism-based. A digest of the protocol: as §6

Converted amounts (≈) assume the structure as drawn. The source made the active and inactive calls. No cut-off for these calls is given here.

Sequence of Dual specificity mitogen-activated protein kinase kinase; MEK1/2 (Homo sapiens) (P36507 whole entry, looked up): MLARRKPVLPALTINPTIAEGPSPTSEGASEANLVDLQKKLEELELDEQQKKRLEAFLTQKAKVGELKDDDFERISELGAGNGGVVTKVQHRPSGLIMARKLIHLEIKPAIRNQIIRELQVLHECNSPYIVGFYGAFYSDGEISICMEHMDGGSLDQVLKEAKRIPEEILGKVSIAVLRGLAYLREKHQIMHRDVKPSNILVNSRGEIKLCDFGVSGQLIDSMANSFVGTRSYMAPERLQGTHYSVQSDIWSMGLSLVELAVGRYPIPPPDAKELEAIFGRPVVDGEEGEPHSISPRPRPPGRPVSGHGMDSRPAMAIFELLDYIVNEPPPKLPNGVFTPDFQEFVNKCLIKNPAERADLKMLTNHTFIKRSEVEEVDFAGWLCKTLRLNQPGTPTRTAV
Sequence of Dual specificity mitogen-activated protein kinase kinase; MEK1/2 (Homo sapiens) (Q02750 whole entry, looked up): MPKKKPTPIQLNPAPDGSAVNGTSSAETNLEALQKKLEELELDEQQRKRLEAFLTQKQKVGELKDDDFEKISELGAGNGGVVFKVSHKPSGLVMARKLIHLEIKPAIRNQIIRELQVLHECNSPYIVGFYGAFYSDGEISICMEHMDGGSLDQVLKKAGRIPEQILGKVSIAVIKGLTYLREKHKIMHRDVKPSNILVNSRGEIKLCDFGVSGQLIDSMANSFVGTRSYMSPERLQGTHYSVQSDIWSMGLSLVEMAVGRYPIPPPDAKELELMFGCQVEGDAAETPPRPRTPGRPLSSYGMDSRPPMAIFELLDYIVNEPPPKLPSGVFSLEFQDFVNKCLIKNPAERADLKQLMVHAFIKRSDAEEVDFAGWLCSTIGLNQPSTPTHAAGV

In the case of `CCOc1cccc(-n2c(N)c(NC(=O)c3c(C)c(O)c(C)c4c3OC(C)(C)C4)c(=O)n(C)c2=O)c1`, the “inhibition (INH)” value with Mus musculus [1] is 16%.

As for `Cc1c(O)c(C)c(C(=O)Nc2c(N)n(-c3cccc(C(=O)O)c3)c(=O)n(C)c2=O)c2c1CC(C)(C)O2`, the “inhibition (INH)” value in the data set with Mus musculus [1] came to 9%.

With `Cc1cccc(-n2c(N)c(NC(=O)c3c(C)c(O)c(C)c4c3OC(C)(C)C4)c(=O)n(C)c2=O)c1`, the “inhibition (INH)” value with Mus musculus [1] is 52%. For the same molecule, in [2], the concentration in solution (solubility) came to 21 µg/mL (≈ 45.2 µM). For the same molecule, the Stability is 19 µL/min/mg in the data set on Liver microsome [3] and below 10 µL/min/mg in the data set on Liver microsome [4]. In addition, the Papp (commonly the rate of passage across a membrane or cell layer, normalised by area and donor concentration) in [5] amounted to 14 ×10⁻⁶ cm/s. Moreover, in [6], the clearance (in general, a measure of how efficiently the substance is removed, as volume per time) stood at 18 mL/min/kg. Besides, in [7], the Vd stood at 1 L/kg. The AUC (commonly concentration integrated over time) in data set [8] turned out to be 927 ng·h/mL; in data set [9] it was 1100 ng·h/mL. The Cmax (as a rule, the highest concentration seen after dosing) in data set [10] is 511 ng/mL. In addition, the bioavailability – broadly, the share of a dose that reaches the circulation, judged against a reference dose that is usually intravenous – in data set [11] is 12%. The inhibition result in the data set with Mus musculus [12] is “Dose-dependent effect”. Besides, the inhibition entry (in the data set on Mus musculus [13]; in data set [15]) was “Active” each time. Also, the IC50 (as a rule, the concentration that gives 50% inhibition) in data set [14] amounted to 8.6 µM.

Regarding `Cc1c(O)c(C)c(C(=O)Nc2c(N)n(-c3cccc(F)c3)c(=O)n(C)c2=O)c2c1CC(C)(C)O2`, in the data set with Mus musculus [1], the “inhibition (INH)” value is given as 10%.

For the molecule `C[C@]12C=CC(=O)C=C1CC[C@@H]1[C@@H]2[C@@H](O)C[C@@]2(C)[C@H]1CC[C@]2(O)C(=O)CO`, the inhibition entry in the data set on Mus musculus [16] was “Active”.

For `C=CC[C@@H]1/C=C(\C)C[C@H](C)C[C@H](OC)[C@H]2O[C@@](O)(C(=O)C(=O)N3CCCC[C@H]3C(=O)O[C@H](/C(C)=C/[C@@H]3CC[C@@H](O)[C@H](OC)C3)[C@H](C)[C@@H](O)CC1=O)[C@H](C)C[C@@H]2OC` [TACROLIMUS ANHYDROUS], the “inhibition (INH)” value with Mus musculus [1] was 53%.

Consider `Cc1c(C)c2c(c(C)c1O)CC[C@@](C)(C(=O)Nc1c(N)n(-c3ccccc3)c(=O)n(C)c1=O)O2`, for which the figures for the IC50 in [14] and in data set [17] were 12.1 µM and 44 µM, respectively.

For `O=c1[nH]c2ccccc2n1CCCN1CCN(C(c2ccccc2)c2ccccc2)CC1`, in the data set with Mus musculus [18], the inhibition result is “Active”.

On to `O=C1O[C@H]([C@@H](O)CO)C(O)=C1O` [ASCORBIC ACID], for which the IC50 was determined as 82 µM in [14] and 54 µM in [17].

Consider `Cc1ccc(-n2c(N)c(NC(=O)c3c(C)c(O)c(C)c4c3OC(C)(C)C4)c(=O)n(C)c2=O)cc1`, for which the “inhibition (INH)” value in the data set on Mus musculus [1] worked out at 30%.

On to `Cc1ccc(-n2c(N)c(NC(=O)c3c(C)c(O)c(C)c4c3OC(C)(C)C4)c(=O)n(C)c2=O)cc1C`, for which the “inhibition (INH)” value in the data set with Mus musculus [1] was determined as 45%.

With `Cc1c(C)c2c(c(C)c1O)CCC(C)(C(=O)O)O2` (stereo unspecified) [TROLOX], the results for the IC50 in data set [14] and in data set [17] were 9.7 µM and 24 µM, respectively.

Turning to `CCc1cccc(-n2c(N)c(NC(=O)c3c(C)c(O)c(C)c4c3OC(C)(C)C4)c(=O)n(C)c2=O)c1`, in the data set on Mus musculus [1], the “inhibition (INH)” value came to 14%.

Turning to `Cc1cc(C)cc(-n2c(N)c(NC(=O)c3c(C)c(O)c(C)c4c3OC(C)(C)C4)c(=O)n(C)c2=O)c1`, the “inhibition (INH)” value with Mus musculus [1] is reported as 15%.
